High-throughput results deposited in PubChem BioAssay by The Scripps Research Institute Molecular Screening Center.
TAAR1 antagonist: human TAAR1 antagonism; CHO RD-HGA16 TAAR1, Fluo-8 calcium fluorescence, antagonist; inhibition, % at 3 µM; 360,000 compounds, 1.5% hits; AID 624466;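 active = inhibition above a per-plate cutoff, the mean inhibition of test compounds on that plate plus 3 SD, cut at about 49% in these data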;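 also: 0% = DMSO plus EC80 beta-PEA response and 100% = DMSO alone without agonist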
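Material: CHO RD-HGA16 cells bearing hTAAR1; compound dosing: one-point dosing, 3 µM nominal final; schedule: dye loading 75 min at 37 °C, then 30 min room temperature; measured by: calcium fluorescence with Fluo-8; control set: vehicle and agonist controls; replication: n of 1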
TAAR1 agonist: human TAAR1 agonism | Q96RJ0 | CHO RD-HGA16 TAAR1, Fluo-8 calcium fluorescence; vehicle wells 0%, saturating PEA agonist 100% | activation, % at 3 µM | 360,000 compounds, 0.99% hits;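 active = activation above the mean activation of all test compounds in the run plus 3 SD, cut at about 38% in these data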
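System: CHO-derived RD-HGA16 cells with stable Gα16 and human TAAR1 / Times: 17-24 h plating, Fluo-8 75 min 37 °C, 30 min RT / Technique: calcium-sensitive Fluo-8 signal, excitation 470-495, emission 515-575 nm / Measure: % activation relative to PEA EC100 response / Benchmarks: DMSO and PEA EC100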
CHO parental Ca: counter-screen: ATP calcium response change in parental CHO cells. parental CHO-K1, ATP-induced calcium, Fluo-8 fluorescence. inhibition, % at 5.6 µM. 330,000 compounds, 0.63% hits;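 active = inhibition above that plate's mean sample inhibition plus 3 SD, cut at about 26% in these data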;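 also: 0% = ATP-challenged DMSO wells and 100% = DMSO wells without ATP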
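Test system: untransfected parental CHO cell line; also added: ATP stimulus; dosing: 5.6 µM, single dose; signal: calcium-sensitive Fluo-8 fluorescence; measure: percent inhibition of ATP-evoked calcium rise, normalized to controls; benchmarks: low control ATP plus DMSO, high control DMSO only; replication: one well per compound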
OX1R antag-1: human HCRTR1 antagonism. O43613. inhibition, % at 5 µM. 330,000 compounds, 0.43% hits. CHO/OX1R cells, Fluo-8 calcium fluorescence, orexin A. AID 434989;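 active = inhibition above its plate's threshold, mean inhibition of all tested compounds on the plate plus 3 SD, cut at about 37% in these data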;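 also: 0% = orexin A challenge wells and 100% = SB-334867-A antagonist wells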
Target sequence (O43613 whole entry, looked up): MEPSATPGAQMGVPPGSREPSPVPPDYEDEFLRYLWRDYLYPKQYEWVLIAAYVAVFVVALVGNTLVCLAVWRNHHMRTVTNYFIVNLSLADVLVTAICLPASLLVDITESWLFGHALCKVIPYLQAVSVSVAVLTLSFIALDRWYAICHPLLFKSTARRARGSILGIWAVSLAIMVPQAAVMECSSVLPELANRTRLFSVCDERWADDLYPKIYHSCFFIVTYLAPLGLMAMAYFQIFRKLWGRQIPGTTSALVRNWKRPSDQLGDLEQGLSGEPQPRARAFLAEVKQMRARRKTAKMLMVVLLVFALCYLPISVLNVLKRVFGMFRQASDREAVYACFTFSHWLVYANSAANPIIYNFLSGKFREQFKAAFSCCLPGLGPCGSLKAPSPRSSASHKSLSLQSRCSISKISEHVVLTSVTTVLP
OX1R antag-2: blocks the human orexin 1 receptor; AID 485270; OX1R-expressing cells, FRET antagonist read-out; inhibition, % at 6.6 µM; O43613; 330,000 compounds, 1.8% hits; in the data active = inhibition mostly above about 38%, no sharp cut-off; inactive = mostly below about 40%;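 also: 0% = agonist challenge alone and 100% = reference antagonist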
GPR7 antagonist: antagonists of human GPR7 (neuropeptides B/W receptor 1) | GPR7-expressing cells, fluorescence antagonist assay | inhibition, % at 4.4 µM | 290,000 compounds, 1.1% hits; in the data active = inhibition above about 16%, passing the limit was not always enough;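 also: cells stimulated with the agonist NPW; 0% = agonist with vehicle and 100% = vehicle without agonist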
The depositor's hits bear a star. The list is not random: actives were taken first. Their share in the collection is about 4.6%.

O=C1/C(=C/c2cccs2)SC(=S)N1CCC(=O)N1CCCCC1CCO (configuration not stated) was read as TAAR1 antagonist 21.7, TAAR1 agonist 7.6, CHO parental Ca -19.4, OX1R antag-1 16.7, OX1R antag-2 48.3* and GPR7 antagonist 12.3.
`CCCCN(C)CCNC(=O)c1cc2c(-c3ccccc3F)nn(C)c2s1` gave TAAR1 antagonist -5.3, TAAR1 agonist 3.1, CHO parental Ca -16.0, OX1R antag-1 -8.7, OX1R antag-2 1.7 and GPR7 antagonist -5.9.
`Cc1cc(C)cc(NC(=S)N2CCN(c3ncc(C(F)(F)F)cc3Cl)CC2)c1` gave TAAR1 antagonist -12.5, TAAR1 agonist 4.2, CHO parental Ca -25.1, OX1R antag-1 -0.8, OX1R antag-2 4.0 and GPR7 antagonist -5.7.
For COc1cc(/C=C(\C#N)C(=O)Nc2cccc(C(=O)O)c2)ccc1OCc1ccc(Cl)cc1 the results were TAAR1 antagonist 5.7, TAAR1 agonist 2.2, CHO parental Ca -9.0, OX1R antag-1 -13.0, OX1R antag-2 13.5 and GPR7 antagonist 3.7.
C[C@H](CCC(=O)OCc1cn(CC(=O)c2ccc(O)cc2)nn1)C1CC[C@H]2[C@@H]3CC[C@@H]4C[C@H](O)CC[C@]4(C)[C@H]3C[C@H](O)[C@]12C (some centres not stated) was read as TAAR1 antagonist 53.5* and TAAR1 agonist 10.8.
`CN(C(=O)C=Cc1ccco1)c1ccccc1` gave TAAR1 antagonist 6.4 and TAAR1 agonist 1.6.
For CC(=O)c1sc(NC(=O)CS(=O)(=O)c2ccccc2)nc1-c1ccccc1 the results were TAAR1 antagonist 19.1, TAAR1 agonist -0.2, CHO parental Ca -6.4, OX1R antag-1 -11.7 and OX1R antag-2 21.3.
`C/C=C(/C)C(=O)O[C@@H]1c2c(ccc3ccc(=O)oc23)OC(C)(C)[C@@H]1OC(=O)/C(C)=C\C` gave TAAR1 antagonist 32.1, TAAR1 agonist 0.5, CHO parental Ca 62.4*, OX1R antag-1 -10.6, OX1R antag-2 19.4 and GPR7 antagonist -2.1.
Screening CCOc1cc(S(=O)(=O)N2CCN(CC)CC2)ccc1Cl returned TAAR1 antagonist 7.8, TAAR1 agonist 1.3, CHO parental Ca -20.1, OX1R antag-1 -12.8, OX1R antag-2 10.8 and GPR7 antagonist -8.8.
For O=C(COc1ccc2ccccc2c1Br)NCc1ccccn1 the results were TAAR1 antagonist -18.7, TAAR1 agonist 1.1, CHO parental Ca -20.1, OX1R antag-1 -21.9, OX1R antag-2 16.2 and GPR7 antagonist -9.1.
Screening COc1ccc(Nc2ncc(C(=O)N3CCC(C(N)=O)CC3)c3ccccc23)cc1 returned TAAR1 antagonist -3.8, TAAR1 agonist 1.6, CHO parental Ca -8.4, OX1R antag-1 -2.3, OX1R antag-2 11.7 and GPR7 antagonist -2.1.
`COc1cc(NC(=O)Cc2ccccc2)cc(OC)c1` gave TAAR1 antagonist 9.4, TAAR1 agonist 0.4, CHO parental Ca -3.4, OX1R antag-1 -10.0, OX1R antag-2 32.3 and GPR7 antagonist 0.4.
O=C(NNc1ccccc1[N+](=O)[O-])Nc1ccc(F)cc1 was read as TAAR1 antagonist 15.2, TAAR1 agonist 41.6*, CHO parental Ca -14.9, OX1R antag-1 -3.8, OX1R antag-2 19.0 and GPR7 antagonist -2.3.
CC(=O)Nc1ccc(NC(=O)C(C)OC(=O)CCCOc2ccc(Cl)cc2C)cc1 (configuration not stated) was read as TAAR1 antagonist 19.6, TAAR1 agonist 2.4, CHO parental Ca -22.4, OX1R antag-1 0.5 and OX1R antag-2 53.0*.
For Cc1ccccc1C(=O)N1CCN(c2ccc(NC(=O)c3cccc(OC(C)C)c3)cc2)CC1 the results were TAAR1 antagonist -22.3, TAAR1 agonist 3.1, CHO parental Ca -10.6, OX1R antag-1 -18.0, OX1R antag-2 23.8 and GPR7 antagonist -15.6.
Screening COc1ccc(S(=O)(=O)N2CCC(C(=O)NCCCn3ccnc3)CC2)cc1C returned TAAR1 antagonist -16.8, TAAR1 agonist 1.2, CHO parental Ca 5.7, OX1R antag-1 -5.8, OX1R antag-2 19.6 and GPR7 antagonist -9.8.
`Oc1[nH]c2ccccc2c1N=NC(=S)N1CCOCC1` gave CHO parental Ca 9.3, OX1R antag-1 -10.2, OX1R antag-2 19.5 and GPR7 antagonist -21.8.
